# High-throughput results as filed in PubChem.
# GSTO1 inh: GSTO1 inhibition, counter-screen for RBBP9 inhibitors | recombinant GSTO1, activity-based probe fluorescence polarization | hit rate 1.1% among 300,000 | AID 1974 | inhibition, % at 5.96 µM;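 active = inhibition above the campaign mean inhibition plus 3 SD, cut at about 35% in these data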;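 note: 0% = GSTO1-1 with DMSO and 100% = wells lacking GSTO1-1 enzyme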
# E coli Lon inh: E. coli protease La inhibition; inhibition, % at 7.94 µM; purified E. coli Lon protease, fluorescence polarization; AID 602123; hit rate 0.42% among 360,000; P0A9M0; in the data active = inhibition above about 13%, passing the limit was not always enough;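 note: 0% = enzyme with probe and DMSO and 100% = no enzyme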
# PAD4 FP inh: PAD4 (human) enzyme inhibition. recombinant PAD4, RCA probe fluorescence polarization. hit rate 0.41% among 330,000. AID 485272. inhibition, % at 6.36 µM;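 active = percent inhibition above a cutoff equal to the mean of all tested compounds plus 3 SD, cut at about 15% in these data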;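 note: 0% = PAD4 with RCA probe and DMSO and 100% = probe without PAD4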
# Target sequence (Q9UM07 whole entry, looked up): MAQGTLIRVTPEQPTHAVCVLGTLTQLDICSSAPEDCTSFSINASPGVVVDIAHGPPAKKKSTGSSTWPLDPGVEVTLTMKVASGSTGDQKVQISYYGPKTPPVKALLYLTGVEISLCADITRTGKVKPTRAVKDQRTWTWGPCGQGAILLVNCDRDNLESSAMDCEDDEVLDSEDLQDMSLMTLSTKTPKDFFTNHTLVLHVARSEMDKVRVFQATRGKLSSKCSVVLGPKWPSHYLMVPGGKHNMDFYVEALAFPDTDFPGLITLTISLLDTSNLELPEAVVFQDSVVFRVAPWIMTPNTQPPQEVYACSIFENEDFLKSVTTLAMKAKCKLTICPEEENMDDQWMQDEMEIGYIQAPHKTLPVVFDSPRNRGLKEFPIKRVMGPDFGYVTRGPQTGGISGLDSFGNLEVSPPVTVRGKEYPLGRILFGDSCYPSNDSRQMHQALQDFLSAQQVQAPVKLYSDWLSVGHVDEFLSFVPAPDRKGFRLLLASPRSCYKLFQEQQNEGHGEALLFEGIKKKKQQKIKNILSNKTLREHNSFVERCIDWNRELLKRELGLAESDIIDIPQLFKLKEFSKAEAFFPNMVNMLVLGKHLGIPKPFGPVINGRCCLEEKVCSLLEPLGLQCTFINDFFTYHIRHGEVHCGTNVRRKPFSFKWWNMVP
# PRMT1 inh: blocks human protein arginine methyltransferase 1. Q99873. recombinant PRMT1, activity-based probe fluorescence polarization. inhibition, % at 2.79 µM. hit rate 1.3% among 370,000. AID 652257;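 active = inhibition above about 21% made by adding two undisclosed values, limit read from the data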
# TDP2 absorb: TDP2 (human) inhibition, absorbance primary screen. O95551. recombinant TDP2, T5PNP hydrolysis, p-nitrophenol absorbance 415 nm. inhibition, % at 12.8 µM. hit rate 0.34% among 370,000;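 active = inhibition above the mean of all tested compounds plus 3 SD, set per campaign, cut at about 25% in these data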;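 note: 0% = DMSO with enzyme and 100% = buffer with substrate but no TDP2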
#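 System – recombinant human TDP2 · Quantity – TDP2 enzyme at 120 nM final · Doses – single concentration, 12.8 µM nominal, with 1% DMSO · Incubation – 2 h at 37 °C · Measured by – epi absorbance of p-nitrophenol freed from T5PNP by hydrolysis · Read-out – % inhibition relative to enzyme-containing and enzyme-free wells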
# GSTO1 confirm: confirmation of human GSTO1 inhibitors; shares compounds with GSTO1 inh; recombinant GSTO1, probe fluorescence polarization; inhibition, % at 5.96 µM; hit rate 54% among 2,400; AID 2176;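 active = inhibition above the primary screen's cutoff, its mean inhibition plus 3 SD, cut at about 35% in these data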;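 note: loss of polarization as inhibitors block binding of rhodamine sulfonate ester activity probe; 0% = GSTO1 with DMSO and 100% = wells lacking GSTO1 enzyme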
# GSTO1 recomb ABPP: GSTO1 (human) inhibition by gel ABPP. shares compounds with GSTO1 inh. inhibition, % at 1 µM. hit rate 30% among 130. recombinant GSTO1, gel ABPP SE-Rh probe fluorescence;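 active = inhibition of the enzyme GSTO1 above about 75%, limit read from the data; inactive = inhibition below that limit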
# The depositor's hits bear a star; x = no result shown. Shown are actives, neighbours in structure and some others; about 2.5% of the full set was active somewhere.
SMILES,GSTO1 inh,E coli Lon inh,PAD4 FP inh,PRMT1 inh,TDP2 absorb,GSTO1 confirm,others
Cc1ccc(O)c(N=CC2=C(O)c3ccccc3C2=O)c1,68*,-10,4,4,5,26,
Cc1cc(OCC(C)CN2CCC(C(O)(c3ccccc3)c3ccccc3)CC2)ccc1Br (stereo unspecified),x,x,x,1,-6,x,
COc1ccc(C(OCC2CO2)c2ccc(OC)cc2)cc1 (stereo unspecified),82*,x,1,x,x,92*,GSTO1 recomb ABPP=66
Cc1ccc(C)c(S(=O)(=O)/N=C2\C=C(NS(=O)(=O)c3ccccc3)C(=O)c3ccccc32)c1,82*,4,-2,6,18,48*,
CC1(C)CC(=O)C(C(c2cc([N+](=O)[O-])ccc2Cl)C2C(=O)CC(C)(C)CC2=O)C(=O)C1,11,3,7,4,3,x,
CC(=O)N1CCc2c1cccc2S(=O)(=O)NC(CC(C)C)C(=O)Nc1ccc(Cl)c(Cl)c1 (stereo unspecified),x,x,x,0,1,x,
Cc1ccc(C)c(S(=O)(=O)Nc2ccc(O)c(C(=O)O)c2)c1,3,-10,0,1,0,x,
O=C(CN(Cc1ccc(F)cc1)C(=O)CNS(=O)(=O)c1ccccc1)NCC1CCCO1 (stereo unspecified),2,-3,-1,-3,3,x,
COC(=O)c1ccccc1NC(=O)CSc1nnc(C(CO)NC(=O)c2ccccc2Cl)n1C (stereo unspecified),11,0,-4,1,-3,x,
CC1CCCC(NC(=O)CSc2n[nH]c(=O)n2Cc2ccccc2)C1C (stereo unspecified),x,-7,0,0,-3,x,
Cc1ccc(N=Cc2cccc(O)c2O)c(C)c1,85*,9,8,20,11,3,
O=[N+]([O-])c1ccccc1S(=O)(=O)N(CC1CO1)c1ccccc1 (stereo unspecified),98*,3,-1,-2,-1,100*,GSTO1 recomb ABPP=56
Cc1n[nH]c(=O)c2c(NC(=O)CSc3ccc(F)cc3)oc(C)c12,-8,-2,-5,5,5,x,
COc1cc(OC)nc(Nc2nc(CN)cs2)n1,x,-8,x,-3,9,x,
CCC(Sc1nc(-c2ccccc2)c(C#N)c(=O)[nH]1)C(=O)Nc1nnc(C)s1 (stereo unspecified),61*,3,1,-3,7,63*,
Clc1c2c(nc3ccccc13)CCC2,71*,-1,4,-3,18,6,
COc1ccc2c(c1)CC/C(=C\Nc1ccc3c(c1)OCO3)C2=O,69*,-59,4,29*,4,62*,
Cc1ccc(NC(=O)OCCCN2C(=O)CCC23CCC(C)CC3)cc1C (stereo unspecified),x,x,x,-3,10,x,
Cc1c(Cl)cccc1N=Cc1ccc([N+](=O)[O-])s1,39*,-4,-11,1,2,16,
CC(C)N(Cc1ccccc1)S(=O)(=O)c1cccs1,0,-1,0,-2,-6,x,
c1cc2c3c(cccc3c1)NC1(CCCCCC1)N2,53*,2,0,2,15,21,
N[C@H](C(=O)Nc1ccc(Cl)cc1C(=O)c1ccc[nH]1)c1ccccc1,x,x,x,1,6,x,
O=c1c2ccccc2nc(SCc2ccccc2)n1Cc1ccco1,-12,3,-4,3,7,x,
O=[N+]([O-])c1ccc(Cl)c2c1C1C=CCC1C(c1ccccn1)N2 (stereo unspecified),39*,7,9,14,0,8,
Oc1ccc(O)c(/C(=N/Nc2ccccc2)c2ccccc2)c1,40*,x,-15,x,x,6,
O=C(CNC(=O)c1cccs1)N=Nc1c(O)[nH]c2ccc([N+](=O)[O-])cc12,39*,-2,-7,0,8,25,
Cc1ccc(-c2nnc(SCC(=O)Nc3ccc(OCc4ccccc4)cc3)n2-c2ccc(Cl)cc2)cc1,x,x,x,-4,0,x,
CCN(CC)C(=O)CC[C@H]1CC[C@]2(CCCN(C(=O)c3ccc4ccccc4n3)C2)O1,x,x,x,6,1,x,
CCOc1cc(C2C3=C(CCCC3=O)N(CCC(=O)O)C3=C2C(=O)CCC3)ccc1OS(=O)(=O)c1ccc(C)cc1,78*,2,1,3,-1,70*,
